For assay [1], the target named is Serotonin 2 (5-HT2) receptor (Rattus norvegicus, UniProt P30994+P08909+P14842). In words: Compound was evaluated for its ability to displace [3H]ketanserin binding from […] rat cerebral cortex membranes 5-hydroxytryptamine 2 receptor. Type of assay: tissue-based. Summed up: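 Displacement of [³H]ketanserin from 5-HT2 sites in rat cerebral cortex membranes. Values reported as pKi, each the mean of at least two determinations, each within 0.2 log unit of the mean.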

Assay [2] concerns the target 5-hydroxytryptamine receptor 7 (Homo sapiens, UniProt P34969). The assay is described as follows: Compound was evaluated for its ability to displace [3H]5-CT binding from cloned human 5-hydroxytryptamine 7 receptor expressed in COS-7 cells. Type of assay: cell-based. Summed up:
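Radioligand displacement of [³H]5-CT from cloned human 5-HT7 receptor expressed in COS-7 cells. Values reported as pKi, each the mean of at least two determinations, each within 0.2 log unit of the mean.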

Assay [3] concerns the target T1, 5-hydroxytryptamine receptor 1A (Homo sapiens, UniProt P08908).
T1 sequence (P08908 whole entry): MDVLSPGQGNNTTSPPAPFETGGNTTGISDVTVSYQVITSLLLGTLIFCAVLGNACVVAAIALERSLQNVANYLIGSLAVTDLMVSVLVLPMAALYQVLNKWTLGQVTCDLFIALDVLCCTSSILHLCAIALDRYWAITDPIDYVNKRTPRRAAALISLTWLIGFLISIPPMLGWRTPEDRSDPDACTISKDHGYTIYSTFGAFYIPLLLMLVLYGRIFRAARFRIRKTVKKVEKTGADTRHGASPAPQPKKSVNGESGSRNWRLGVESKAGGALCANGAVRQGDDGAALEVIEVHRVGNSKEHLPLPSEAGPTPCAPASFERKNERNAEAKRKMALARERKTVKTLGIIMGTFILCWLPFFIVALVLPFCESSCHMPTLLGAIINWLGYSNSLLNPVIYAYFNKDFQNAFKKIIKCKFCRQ
The assay is described as follows: Compound was evaluated for its ability to displace [3H]8-OH-DPAT binding from human 5-hydroxytryptamine 1A receptor in mammalian cells. Type of assay: cell-based. Put shortly:
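Radioligand displacement at human recombinant 5-HT1A receptor expressed in mammalian cells, labelled with [3H]8-OH-DPAT. Affinity reported as pKi, mean of at least two determinations, each within 0.2 log unit of the mean.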

In assay [4] the target is 5-hydroxytryptamine receptor 4 (Cavia porcellus, UniProt O70528). The assay is described as follows: Compound was evaluated for its ability to displace [3H]GR-113808 binding from 5-hydroxytryptamine 4 receptor in guinea pig striatum. Put shortly: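 Competition binding in guinea-pig striatum using [3H]GR-113808 at 5-HT4 sites. pKi is the mean of at least two determinations, each within 0.2 log unit of the mean.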

Assay [5] has as its target 5-hydroxytryptamine receptor 6 (Homo sapiens, UniProt P50406). In words: Compound was evaluated for its ability to displace [3H]LSD binding from human recombinant 5-hydroxytryptamine 6 receptor. Put shortly: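 Displacement of [3H]LSD from human recombinant 5-HT6 receptor expressed in mammalian cells. pKi is the mean of at least two determinations, each lying within 0.2 log unit of the mean.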

Assay [6] addresses D(2) dopamine receptor (Rattus norvegicus, UniProt P61169). In words: Compound was evaluated for its ability to displace [3H]spiperone binding from Dopamine receptor D2 in rat striatum. Put shortly:
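Dopamine D2 binding was run in rat striatum with [3H]spiperone as radioligand. Values are pKi, mean of at least two determinations, each within 0.2 log unit of the mean.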

Where only a bound is given, the exact number is not on record here.

These results are taken from ChEMBL document CHEMBL1132576, “Tetrahydrobenzindoles: selective antagonists of the 5-HT7 receptor” (J Med Chem, 1999).

5-hydroxytryptamine receptor 7, sequence (P34969 whole entry): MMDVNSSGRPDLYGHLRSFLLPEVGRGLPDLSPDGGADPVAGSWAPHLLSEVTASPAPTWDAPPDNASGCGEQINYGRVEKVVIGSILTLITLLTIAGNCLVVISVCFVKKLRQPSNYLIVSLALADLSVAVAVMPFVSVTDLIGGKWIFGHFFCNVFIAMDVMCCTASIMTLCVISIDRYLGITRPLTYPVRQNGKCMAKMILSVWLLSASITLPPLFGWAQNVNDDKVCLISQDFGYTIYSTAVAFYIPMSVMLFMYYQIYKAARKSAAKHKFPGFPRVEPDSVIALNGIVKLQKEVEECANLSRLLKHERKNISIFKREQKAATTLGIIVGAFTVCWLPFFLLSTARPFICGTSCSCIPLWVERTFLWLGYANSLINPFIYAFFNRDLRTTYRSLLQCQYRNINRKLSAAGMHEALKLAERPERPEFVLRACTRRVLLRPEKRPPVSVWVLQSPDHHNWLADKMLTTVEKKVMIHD
5-hydroxytryptamine receptor 6, sequence (P50406 whole entry): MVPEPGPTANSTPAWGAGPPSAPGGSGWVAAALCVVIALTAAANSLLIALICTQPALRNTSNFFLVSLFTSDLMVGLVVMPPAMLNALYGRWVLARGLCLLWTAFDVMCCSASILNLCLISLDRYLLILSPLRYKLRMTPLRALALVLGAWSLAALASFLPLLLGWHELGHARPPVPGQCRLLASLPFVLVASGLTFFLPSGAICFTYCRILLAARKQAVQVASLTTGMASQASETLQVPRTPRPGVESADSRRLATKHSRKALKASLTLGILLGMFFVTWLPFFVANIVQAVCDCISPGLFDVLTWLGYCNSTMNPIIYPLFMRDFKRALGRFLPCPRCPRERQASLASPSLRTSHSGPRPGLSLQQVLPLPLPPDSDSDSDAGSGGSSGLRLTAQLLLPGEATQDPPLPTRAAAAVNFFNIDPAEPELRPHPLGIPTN
D(2) dopamine receptor, sequence (P61169 whole entry): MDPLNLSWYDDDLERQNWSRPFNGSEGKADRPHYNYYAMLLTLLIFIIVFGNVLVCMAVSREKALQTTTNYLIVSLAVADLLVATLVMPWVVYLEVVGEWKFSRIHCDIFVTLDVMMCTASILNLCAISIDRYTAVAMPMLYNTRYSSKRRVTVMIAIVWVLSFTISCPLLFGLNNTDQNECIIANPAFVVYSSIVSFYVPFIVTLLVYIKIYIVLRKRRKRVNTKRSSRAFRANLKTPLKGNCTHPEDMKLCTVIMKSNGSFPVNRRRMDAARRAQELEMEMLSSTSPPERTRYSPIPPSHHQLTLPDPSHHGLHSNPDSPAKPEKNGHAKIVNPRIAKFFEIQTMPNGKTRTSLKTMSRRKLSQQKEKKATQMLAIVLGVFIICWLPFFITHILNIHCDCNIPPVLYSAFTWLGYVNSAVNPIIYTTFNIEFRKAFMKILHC
5-hydroxytryptamine receptor 4, sequence (O70528 whole entry): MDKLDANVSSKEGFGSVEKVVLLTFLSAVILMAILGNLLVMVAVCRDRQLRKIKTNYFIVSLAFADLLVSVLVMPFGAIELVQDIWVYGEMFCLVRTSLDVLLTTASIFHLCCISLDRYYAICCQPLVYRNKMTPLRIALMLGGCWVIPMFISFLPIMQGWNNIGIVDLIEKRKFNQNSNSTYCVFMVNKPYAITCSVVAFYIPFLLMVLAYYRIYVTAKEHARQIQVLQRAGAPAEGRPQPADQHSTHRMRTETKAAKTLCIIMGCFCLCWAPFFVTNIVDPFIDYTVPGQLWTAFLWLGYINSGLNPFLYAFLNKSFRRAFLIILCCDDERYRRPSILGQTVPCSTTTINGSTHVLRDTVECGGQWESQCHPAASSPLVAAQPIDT

Regarding `O=C1Nc2cccc3c2C1(CCCCN1CCN(c2ccccc2)CC1)CCC3` (stereo not given), the “Log Ki” value in assay [1] is reported as -7.37. For the same molecule, in assay [2], affinity was put at a Ki of 3.31 nM.
In the case of `COc1ccccc1N1CCN(CCCCC23CCCc4cccc(c42)NC3=O)CC1` (stereo not given), the “Log Ki” value in assay [1] is -6.95. The Ki (usually the equilibrium dissociation constant of an inhibitor or competing ligand from its target) in assay [2] is 5.13 nM.
On to `O=C1Nc2cccc3c2C1(CCCN1CCN(c2ccccc2)CC1)CCC3` (stereo not given), for which the “Log Ki” value in assay [1] is on record as -7.79. The molecule also showed a Ki in assay [2] of 5.25 nM.
`O=C1Nc2cccc3c2C1(CCN1CCN(c2ccccc2)CC1)CCC3` (stereo not given): in assay [1], the “Log Ki” value is recorded as -8.27. Besides, the Ki in assay [2] is 102 nM.
For the molecule `N#Cc1ccccc1N1CCN(CCCCC23CCCc4cccc(c42)NC3=O)CC1` (stereo not given), in assay [1], the “Log Ki” value is given as -6.98. The same molecule showed a Ki in assay [2] of 3.8 nM.
As for `O=C1Nc2cccc3c2C1(CCCCN1CCN(C2CCCCC2)CC1)CCC3` (stereo not given), the Log Ki in assay [1] is > -6. Besides, the Ki in assay [2] was > 1000 nM.
On to `O=C1Nc2cccc3c2C1(CCCCN1CCN(c2ccccn2)CC1)CCC3` (stereo not given), for which the “Log Ki” value in assay [1] is given as -7.27. In assay [2], this molecule had an inhibition constant (Ki) of 1.86 nM.
As for `O=C1Nc2cccc3c2C1(CCCCN1CC=C(c2ccccc2)CC1)CCC3` (stereo not given), the Ki is 170 nM in assay [3]; > 1000 nM in assay [4]; 2.14 nM in assay [2]; 525 nM in assay [5]; 105 nM in assay [6]. Further, the “Log Ki” value in assay [1] is recorded as -7.01.
